ChEMBL document CHEMBL5058577, “EUbOPEN Chemogenomics Library 2 (Multiplex)” (2022)

Test system: U2OS
Test: Multiplex assay against U2OS
Format: toxicity, cell-based
Conditions: human
Method in brief: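 Tubulin, mitochondrial-mass and membrane-permeability phenotypes are per cents of healthy-nucleus cells. Cells were gated by CellPathfinder machine learning into Hoechst high-intensity objects or normal cells, normal cells into healthy, pyknosed or fragmented nuclei, and pyknosed cells into mitotic or apoptotic. Before that, live cells stained at seeding with Hoechst33342, BioTracker Green Microtubule Cytoskeleton Dye, MitoTracker Red and Annexin V Alexa Fluor 680 were imaged on a CQ1 microscope at 37°C and 5% CO2 after compound addition.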

[1] = 12 h, 1 µM, compound concentration 1 uM, replicate 1
[2] = 12 h, 1 µM, compound concentration 1 uM, replicate 2
[3] = 12 h, 10 µM, compound concentration 10 uM, replicate 1
[4] = 12 h, 10 µM, compound concentration 10 uM, replicate 2
[5] = 24 h, 1 µM, compound concentration 1 uM, replicate 1
[6] = 24 h, 1 µM, compound concentration 1 uM, replicate 2
[7] = 24 h, 10 µM, compound concentration 10 uM, replicate 1
[8] = 24 h, 10 µM, compound concentration 10 uM, replicate 2
[9] = 48 h, 1 µM, compound concentration 1 uM, replicate 1
[10] = 48 h, 1 µM, compound concentration 1 uM, replicate 2
[11] = 48 h, 10 µM, compound concentration 10 uM, replicate 1
[12] = 48 h, 10 µM, compound concentration 10 uM, replicate 2

## Cc1noc(-c2ccc(-c3ccc(CC(=O)O)cc3)cc2)c1NC(=O)O[C@H](C)c1ccccc1Cl
[1]
  Population Apoptotic (%): 95%
  Population Fragmented Nuclei (%): 21%
  Population Healthy Nuclei (%): 69%
  Population Hoechst High Intensity Objects (%): 4%
  Population Membrane Permeable-Phenotype (%): 7%
  Population Mitochondria Different-Phenotype (%): 5%
  Population Mitotic Cells (%): 5%
  Population Normal (%): 95%
  Population Pyknosed Nuclei (%): 9%
  Population Tubulin-Different-Phenotype (%): 4%
  Total Cell Count: 231
[2]
  Population Apoptotic (%): 85%
  Population Fragmented Nuclei (%): 19%
  Population Healthy Nuclei (%): 74%
  Population Hoechst High Intensity Objects (%): 0%
  Population Membrane Permeable-Phenotype (%): 2%
  Population Mitochondria Different-Phenotype (%): 2%
  Population Mitotic Cells (%): 14%
  Population Normal (%): 99%
  Population Pyknosed Nuclei (%): 7%
  Total Cell Count: 101
[3]
  Population Apoptotic (%): 78%
  Population Fragmented Nuclei (%): 29%
  Population Healthy Nuclei (%): 61%
  Population Hoechst High Intensity Objects (%): 2%
  Population Membrane Permeable-Phenotype (%): 11%
  Population Mitochondria Different-Phenotype (%): 4%
  Population Mitotic Cells (%): 21%
  Population Normal (%): 97%
  Population Pyknosed Nuclei (%): 9%
  Population Tubulin-Different-Phenotype (%): 6%
  Total Cell Count: 242
[4]
  Population Apoptotic (%): 71%
  Population Fragmented Nuclei (%): 11%
  Population Healthy Nuclei (%): 83%
  Population Membrane Permeable-Phenotype (%): 6%
  Population Mitochondria Different-Phenotype (%): 2%
  Population Mitotic Cells (%): 28%
  Population Pyknosed Nuclei (%): 5%
  Total Cell Count: 138
[5]
  Population Apoptotic (%): 96%
  Population Fragmented Nuclei (%): 19%
  Population Healthy Nuclei (%): 70%
  Population Hoechst High Intensity Objects (%): 2%
  Population Membrane Permeable-Phenotype (%): 5%
  Population Mitochondria Different-Phenotype (%): 4%
  Population Mitotic Cells (%): 3%
  Population Normal (%): 97%
  Population Pyknosed Nuclei (%): 9%
  Population Tubulin-Different-Phenotype (%): 3%
  Total Cell Count: 277
[6]
  Population Apoptotic (%): 77%
  Population Fragmented Nuclei (%): 15%
  Population Healthy Nuclei (%): 77%
  Population Hoechst High Intensity Objects (%): 0%
  Population Membrane Permeable-Phenotype (%): 4%
  Population Mitochondria Different-Phenotype (%): 3%
  Population Mitotic Cells (%): 22%
  Population Normal (%): 99%
  Population Pyknosed Nuclei (%): 7%
  Population Tubulin-Different-Phenotype (%): 6%
  Total Cell Count: 125
[7]
  Population Apoptotic (%): 92%
  Population Fragmented Nuclei (%): 24%
  Population Healthy Nuclei (%): 65%
  Population Hoechst High Intensity Objects (%): 1%
  Population Membrane Permeable-Phenotype (%): 11%
  Population Mitochondria Different-Phenotype (%): 2%
  Population Mitotic Cells (%): 7%
  Population Normal (%): 98%
  Population Pyknosed Nuclei (%): 10%
  Population Tubulin-Different-Phenotype (%): 5%
  Total Cell Count: 260
[8]
  Population Apoptotic (%): 90%
  Population Fragmented Nuclei (%): 12%
  Population Healthy Nuclei (%): 80%
  Population Hoechst High Intensity Objects (%): 2%
  Population Membrane Permeable-Phenotype (%): 7%
  Population Mitotic Cells (%): 9%
  Population Normal (%): 97%
  Population Pyknosed Nuclei (%): 7%
  Population Tubulin-Different-Phenotype (%): 4%
  Total Cell Count: 154
[9]
  Population Apoptotic (%): 97%
  Population Fragmented Nuclei (%): 15%
  Population Healthy Nuclei (%): 75%
  Population Hoechst High Intensity Objects (%): 1%
  Population Membrane Permeable-Phenotype (%): 6%
  Population Mitochondria Different-Phenotype (%): 3%
  Population Mitotic Cells (%): 2%
  Population Normal (%): 98%
  Population Pyknosed Nuclei (%): 9%
  Population Tubulin-Different-Phenotype (%): 3%
  Total Cell Count: 408
[10]
  Population Apoptotic (%): 86%
  Population Fragmented Nuclei (%): 18%
  Population Healthy Nuclei (%): 72%
  Population Hoechst High Intensity Objects (%): 0%
  Population Mitochondria Different-Phenotype (%): 4%
  Population Mitotic Cells (%): 13%
  Population Normal (%): 100%
  Population Pyknosed Nuclei (%): 8%
  Population Tubulin-Different-Phenotype (%): 4%
  Total Cell Count: 170
[11]
  Population Apoptotic (%): 92%
  Population Fragmented Nuclei (%): 19%
  Population Healthy Nuclei (%): 72%
  Population Hoechst High Intensity Objects (%): 3%
  Population Membrane Permeable-Phenotype (%): 7%
  Population Mitochondria Different-Phenotype (%): 3%
  Population Mitotic Cells (%): 7%
  Population Normal (%): 96%
  Population Pyknosed Nuclei (%): 8%
  Population Tubulin-Different-Phenotype (%): 5%
  Total Cell Count: 344
[12]
  Population Apoptotic (%): 85%
  Population Fragmented Nuclei (%): 9%
  Population Healthy Nuclei (%): 78%
  Population Hoechst High Intensity Objects (%): 4%
  Population Membrane Permeable-Phenotype (%): 6%
  Population Mitochondria Different-Phenotype (%): 2%
  Population Mitotic Cells (%): 14%
  Population Normal (%): 95%
  Population Pyknosed Nuclei (%): 11%
  Population Tubulin-Different-Phenotype (%): 4%
  Total Cell Count: 241
